Experimental findings from ChEMBL document CHEMBL1137715, “A facile synthesis of alpha,alpha'-(EE)-bis(benzylidene)-cycloalkanones and their antitubercular evaluations” (2009) are described below.

In general, MIC refers to the lowest concentration found to suppress growth. The low end stands for a more susceptible organism, the high end for a less susceptible organism.

One assay concerns Pseudomonas aeruginosa. The assay is described as follows: Antimicrobial activity against Pseudomonas aeruginosa ATCC BAA-427 after 24 hrs by standard microbroth dilution technique. The assay is classed as functional, organism-based. (Dilution methods test growth across graded concentrations, often in twofold steps.)
Assay [1] concerns Mycobacterium tuberculosis. In words: Antitubercular activity against Mycobacterium tuberculosis H37Ra after 5 days by microplate alamar blue assay. The assay is classed as functional. The conditions noted are these: 120 h. Summed up: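 Microplate Alamar Blue assay on M. tuberculosis H37Ra. A log-phase culture was diluted to a final OD550 nm of 0.05 in Sauton's medium. Test compounds in DMSO were dispensed into 96-well plates, with two-fold dilutions in the initial screen.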
For orientation: Alamar Blue is a resazurin reagent that responds to reducing activity.

In a further assay the test system is Klebsiella pneumoniae. In words: Antimicrobial activity against Klebsiella pneumoniae ATCC 27736 after 24 hrs by standard microbroth dilution technique. The assay is classed as functional, organism-based.
In another assay the test system is Sporothrix schenckii. The assay is described as follows: Antimicrobial activity against Sporothrix schenckii after 72 hrs by standard microbroth dilution technique. The format is functional.
The next assay relates to Escherichia coli. In words: Antimicrobial activity against Escherichia coli ATCC 9637 after 24 hrs by standard microbroth dilution technique. The format is functional, organism-based.
In assay [2] the test system is Trichophyton mentagrophytes. The assay is described as follows: Antimicrobial activity against Trichophyton mentagrophytes after 96 hrs by standard microbroth dilution technique. The assay is classed as functional.
For assay [3], the system named is Mycobacterium tuberculosis. In words: Antitubercular activity against Mycobacterium tuberculosis H37Rv after 24 hrs by agar microdilution method. The format is functional. Summed up: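 Agar microdilution on M. tuberculosis H37Rv. Two-fold compound dilutions were made in 7H10 agar with OADC. Inoculum came from L–J medium, harvested in 0.85% saline with 0.05% Tween-80. Slants were held 24 h at 37 °C, then streaked with 5×10^4 bacilli per tube and incubated at 37 °C for 30 days. MIC was the concentration giving complete colony inhibition versus medium-only control.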

The next assay relates to Staphylococcus aureus. In words: Antimicrobial activity against Staphylococcus aureus ATCC 25923 after 24 hrs by standard microbroth dilution technique. The assay is classed as functional, organism-based.
A further assay relates to Aspergillus fumigatus. In words: Antimicrobial activity against Aspergillus fumigatus after 72 hrs by standard microbroth dilution technique. The assay is classed as functional.
The test system of a further assay is Candida albicans. In words: Antimicrobial activity against Candida albicans ATCC 1405B after 48 hrs by standard microbroth dilution technique. The format is functional.
A further assay relates to Cryptococcus neoformans. The assay is described as follows: Antimicrobial activity against Cryptococcus neoformans after 72 hrs by standard microbroth dilution technique. The format is functional.
A further assay relates to Candida parapsilosis. The assay is described as follows: Antimicrobial activity against Candida parapsilosis ATCC 22019 after 48 hrs by standard microbroth dilution technique. The conditions noted are these: Lodderomyces parapsilosis, ATCC 22019, 48 h. The assay is classed as functional.

The structures appear in SMILES notation. In brackets after ≈: the same amount, converted by molar mass. Activity calls are given as the source filed them. The calls are words filed in the database; no cut-off is given here.

In the case of `O=C1/C(=C/c2ccc(Br)cc2)CCC/C1=C\c1ccc(Br)cc1`, the result in the assay on Pseudomonas aeruginosa, in the assay with Klebsiella pneumoniae, in the assay with Escherichia coli and in the assay with Staphylococcus aureus was inactive. For the same compound, the MIC in assay [1] was determined as 1.56 µg/mL (≈ 3.61 µM); in the assay on Sporothrix schenckii, 25 µg/mL (≈ 57.8 µM); in assay [2] it was 12.5 µg/mL (≈ 28.9 µM); in assay [3] it was 12.5 µg/mL (≈ 28.9 µM).

Turning to `O=C1/C(=C/c2ccco2)CCC/C1=C\c1ccco1`, the result in the assay with Pseudomonas aeruginosa, in the assay on Klebsiella pneumoniae, with Escherichia coli and in the assay with Staphylococcus aureus was inactive. For the same compound, the minimum inhibitory concentration (MIC) was greater than 12.5 µg/mL in assay [1]; greater than 50 µg/mL against Aspergillus fumigatus; greater than 50 µg/mL with Candida albicans; greater than 12.5 µg/mL in [3]; greater than 50 µg/mL with Cryptococcus neoformans; greater than 50 µg/mL against Candida parapsilosis.

Consider `O=C1CCCCC1C(O)c1cccc([N+](=O)[O-])c1` (stereo not drawn), for which the outcome with Pseudomonas aeruginosa, with Klebsiella pneumoniae, with Escherichia coli and in the assay with Staphylococcus aureus was inactive. In addition, the MIC was greater than 12.5 µg/mL in assay [1]; greater than 50 µg/mL with Aspergillus fumigatus; greater than 50 µg/mL with Candida albicans; 12.5 µg/mL (≈ 50.1 µM) in [3]; greater than 50 µg/mL with Cryptococcus neoformans; greater than 50 µg/mL in the assay on Candida parapsilosis.
